Test results taken from the M2OR odorant receptor database.

Experiments:
Details in all cases: stereoisomer not certain
[1] = target: OR4C16 (Homo sapiens) (UniProt Q8NGL9)
Procedure, shortened: (§1)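 Whether a receptor–molecule pair is responsive (active) rests on the original authors' judgment that its measured signal was statistically different from baseline. Pairs without that judgment are non-responsive (inactive). Sources used varied assay methods, commonly transient luciferase assays in mammalian cell lines.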

[2] = tested on: OR4C3
Sequence of OR4C3 (as listed by the source): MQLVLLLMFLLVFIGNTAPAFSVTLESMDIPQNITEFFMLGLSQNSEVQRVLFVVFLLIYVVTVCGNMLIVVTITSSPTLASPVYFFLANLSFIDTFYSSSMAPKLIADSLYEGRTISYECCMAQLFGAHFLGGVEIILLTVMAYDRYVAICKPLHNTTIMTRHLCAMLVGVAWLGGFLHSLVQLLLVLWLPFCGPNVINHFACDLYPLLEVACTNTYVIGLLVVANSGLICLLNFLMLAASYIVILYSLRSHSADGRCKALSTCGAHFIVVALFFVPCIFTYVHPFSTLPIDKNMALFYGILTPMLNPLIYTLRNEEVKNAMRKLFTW
Procedure, shortened: as §1

[3] = target: OR4C45 (Homo sapiens) (UniProt A6NMZ5)
Procedure, shortened: as §1
Target sequence in this assay (A6NMZ5 whole entry): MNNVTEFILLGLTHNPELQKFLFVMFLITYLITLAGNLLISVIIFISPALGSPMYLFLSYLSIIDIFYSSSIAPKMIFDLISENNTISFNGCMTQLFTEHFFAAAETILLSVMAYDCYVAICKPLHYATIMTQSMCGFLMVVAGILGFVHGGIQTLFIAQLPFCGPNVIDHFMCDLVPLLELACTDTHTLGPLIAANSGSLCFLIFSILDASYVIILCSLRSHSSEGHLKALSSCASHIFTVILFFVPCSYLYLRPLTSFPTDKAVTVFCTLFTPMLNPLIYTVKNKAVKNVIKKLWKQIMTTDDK

[4] = target: OR4C46 (Homo sapiens) (UniProt A6NHA9)
Sequence of OR4C46 (Homo sapiens) (A6NHA9 whole entry): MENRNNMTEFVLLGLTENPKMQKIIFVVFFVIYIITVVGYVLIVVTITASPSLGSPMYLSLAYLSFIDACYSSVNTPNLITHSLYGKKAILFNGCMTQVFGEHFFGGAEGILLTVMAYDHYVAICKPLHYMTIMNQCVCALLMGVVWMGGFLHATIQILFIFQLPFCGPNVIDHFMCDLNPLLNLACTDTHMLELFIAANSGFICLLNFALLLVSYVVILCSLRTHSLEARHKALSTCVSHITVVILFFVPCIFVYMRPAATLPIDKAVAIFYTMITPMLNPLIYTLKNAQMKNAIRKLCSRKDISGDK
Procedure, shortened: as §1

[5] = target: OR4C5 (Homo sapiens) (UniProt Q8NGB2)
Sequence of OR4C5 (Homo sapiens) (Q8NGB2 whole entry): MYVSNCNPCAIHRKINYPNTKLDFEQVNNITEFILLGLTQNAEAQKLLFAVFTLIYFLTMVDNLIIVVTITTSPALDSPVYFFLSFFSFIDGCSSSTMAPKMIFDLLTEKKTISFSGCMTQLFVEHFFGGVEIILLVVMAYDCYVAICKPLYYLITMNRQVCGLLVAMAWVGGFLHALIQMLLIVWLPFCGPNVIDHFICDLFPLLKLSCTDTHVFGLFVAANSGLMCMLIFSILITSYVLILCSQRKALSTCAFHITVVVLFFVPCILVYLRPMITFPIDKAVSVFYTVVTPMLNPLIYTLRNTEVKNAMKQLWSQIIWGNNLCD
Procedure, shortened: as §1

[6] = target: OR4C6 (Homo sapiens) (UniProt Q8NH72)
Sequence of OR4C6 (Homo sapiens) (Q8NH72 whole entry): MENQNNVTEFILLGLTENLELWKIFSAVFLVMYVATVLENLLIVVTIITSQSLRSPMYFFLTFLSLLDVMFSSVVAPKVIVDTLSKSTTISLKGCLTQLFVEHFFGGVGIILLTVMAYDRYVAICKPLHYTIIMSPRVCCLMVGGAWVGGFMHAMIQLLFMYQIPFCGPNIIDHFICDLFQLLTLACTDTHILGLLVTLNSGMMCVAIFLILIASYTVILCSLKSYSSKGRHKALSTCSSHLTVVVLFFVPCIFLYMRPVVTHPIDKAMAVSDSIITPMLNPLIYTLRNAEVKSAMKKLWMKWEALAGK
Procedure, shortened: as §1

[7] = tested on: OR4CB P8T
Sequence of OR4CB P8T (as listed by the source): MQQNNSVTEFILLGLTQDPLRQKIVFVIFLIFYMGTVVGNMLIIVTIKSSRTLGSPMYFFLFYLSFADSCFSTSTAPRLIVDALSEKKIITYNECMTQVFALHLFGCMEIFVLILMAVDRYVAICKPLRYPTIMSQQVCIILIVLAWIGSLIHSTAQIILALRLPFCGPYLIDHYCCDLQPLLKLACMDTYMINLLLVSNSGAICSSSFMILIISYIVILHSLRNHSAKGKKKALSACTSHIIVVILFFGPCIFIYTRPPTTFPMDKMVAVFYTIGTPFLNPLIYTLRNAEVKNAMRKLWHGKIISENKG
Procedure, shortened: as §1

[8] = tested on: OR4CC
Sequence of OR4CC (as listed by the source): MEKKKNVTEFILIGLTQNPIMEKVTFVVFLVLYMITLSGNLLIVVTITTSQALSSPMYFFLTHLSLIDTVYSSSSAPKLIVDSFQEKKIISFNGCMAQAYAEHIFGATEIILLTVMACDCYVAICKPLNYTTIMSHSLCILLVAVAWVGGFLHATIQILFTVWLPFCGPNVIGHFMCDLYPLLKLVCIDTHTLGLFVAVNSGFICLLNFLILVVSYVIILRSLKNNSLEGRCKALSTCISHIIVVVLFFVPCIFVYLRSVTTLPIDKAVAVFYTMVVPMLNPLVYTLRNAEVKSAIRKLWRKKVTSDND
Procedure, shortened: as §1

[9] = target: OR4C3 (Homo sapiens) (UniProt Q8NH37)
Sequence of OR4C3 (Homo sapiens) (Q8NH37 whole entry): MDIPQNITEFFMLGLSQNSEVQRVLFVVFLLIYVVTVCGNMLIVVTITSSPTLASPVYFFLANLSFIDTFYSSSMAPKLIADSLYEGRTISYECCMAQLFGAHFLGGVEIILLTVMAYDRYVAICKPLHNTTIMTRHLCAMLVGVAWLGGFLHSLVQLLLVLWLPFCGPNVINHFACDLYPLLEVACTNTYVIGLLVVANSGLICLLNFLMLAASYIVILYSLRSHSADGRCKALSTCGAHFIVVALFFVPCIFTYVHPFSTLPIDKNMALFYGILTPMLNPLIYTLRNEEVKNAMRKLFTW
Procedure, shortened: as §1

[10] = target: OR4C45 (Homo sapiens) (UniProt A6NMZ5); remark: listed apart in the source
Procedure, shortened: as §1
Target sequence in this assay (A6NMZ5 as listed by the source): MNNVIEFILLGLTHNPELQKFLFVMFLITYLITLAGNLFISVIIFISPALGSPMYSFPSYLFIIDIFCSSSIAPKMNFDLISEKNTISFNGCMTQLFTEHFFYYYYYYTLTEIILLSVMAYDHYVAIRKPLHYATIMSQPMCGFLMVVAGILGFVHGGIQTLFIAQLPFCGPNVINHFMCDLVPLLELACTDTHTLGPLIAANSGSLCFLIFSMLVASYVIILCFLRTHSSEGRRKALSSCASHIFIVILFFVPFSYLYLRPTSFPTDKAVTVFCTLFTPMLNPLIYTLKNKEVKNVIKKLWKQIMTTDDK

Measured: odorant receptor agonist call;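 further: active if original authors judged signal statistically different from baseline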

Sequence of OR4C16 (Homo sapiens) (Q8NGL9 whole entry): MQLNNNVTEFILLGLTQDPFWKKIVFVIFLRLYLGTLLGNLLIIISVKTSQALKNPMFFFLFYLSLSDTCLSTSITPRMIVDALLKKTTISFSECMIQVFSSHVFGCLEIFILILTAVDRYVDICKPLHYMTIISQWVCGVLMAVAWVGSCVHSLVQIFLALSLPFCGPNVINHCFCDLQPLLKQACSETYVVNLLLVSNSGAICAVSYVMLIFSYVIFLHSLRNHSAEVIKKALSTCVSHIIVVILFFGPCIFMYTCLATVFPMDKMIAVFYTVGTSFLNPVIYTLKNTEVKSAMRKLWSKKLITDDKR

C=CCOC(=O)Cc1ccccc1
not listed: [9] | [10]
inactive: all other assays above

Cc1c([N+](=O)[O-])c(C)c([N+](=O)[O-])c(C(C)(C)C)c1[N+](=O)[O-]
inactive: [1] | [9] | [10] | [4] | [5] | [6]
